Measured values from different studies.
Compare with care: the assays were run in different laboratories.

The solubility of `CC(C)C[C@H](NC(=O)[C@H](CCc1ccccc1)NC(=O)CN1CCOCC1)C(=O)N[C@@H](Cc1ccccc1)C(=O)N[C@@H](CC(C)C)C(=O)[C@@]1(C)CO1` is reported as 1.56 µM (PBS; 24 h; pH 7.4; 37 °C).
`CCOc1ccc2cc(-c3nn(C4CCCCC4)c(N)c3C(N)=O)cnc2c1` has a solubility of 34.3 µM (PBS; pH 6.5; 25 °C).
For `O=C1NCCc2nc(OCc3cccc(F)c3)ccc21`, the solubility was 114 µM (FaSSIF; 24 h; pH 7.2).
With `CCCCOC(=O)c1ccc(O)cc1` the solubility was 310 µg/mL (PBS; pH 7.4).
`NC1CCN(c2nccc3[nH]c(-c4ccc(F)c(F)c4)nc23)CC1` gave a solubility of over 200 µM (shake flask; aqueous buffer; pH 6.5).
`COC(=O)C1=C(C)NC(C)=C(C(=O)OCCN(C)Cc2ccccc2)C1c1cccc([N+](=O)[O-])c1` (stereo not shown) has a solubility of 227 µg/mL (FaSSIF; 24 h; pH 7.4; 37 °C).
`CC(=O)N1CCN(c2ccc(OCC3COC(Cn4ccnc4)(c4ccc(Cl)cc4Cl)O3)cc2)CC1` (stereo not shown) gave a solubility of 55.6 µM (PBS; pH 7.4).
`CCOc1ccc2cc(-c3nn(CC(C)(C)CO)c(N)c3C(N)=O)ccc2n1` has a solubility of over 100 µM (PBS; pH 6.5; 25 °C).
`CCCCCCCCCCCCN1CCCC1=O` gave a solubility of 21 µM (PBS; 48 h; pH 7.4; 25 °C).
`O=C(O)Cc1ccccc1Nc1c(Cl)cccc1Cl` has a solubility of 1940 µg/mL (PBS; pH 7.4).
The solubility of `CCc1ccccc1-n1nc(C)c(C(=O)Nc2ccc3ccccc3n2)c1C` is reported as 5.9 µg/mL (HPLC; PBS; 6 h; pH 7.4).
With `Cc1cc(Nc2ccc(C(F)(F)F)cc2)n2nc(CCO)nc2n1` the solubility was 19 to 37 µM (nephelometry; aqueous buffer; pH 6.5).
The solubility of `O=C(c1ccccn1)N(Cc1cccs1)C1(C(=O)NC2CCCCC2)CCCCC1` is reported as 6.6 µg/mL (aqueous buffer; pH 6.2).
With `Cc1nnc(CCCCCN)nn1.Cl` the solubility was over 500000 µM (water).
With `CCC(C)n1ncn(-c2ccc(N3CCN(c4ccc(OCC5COC(Cn6cncn6)(c6ccc(Cl)cc6Cl)O5)cc4)CC3)cc2)c1=O` (stereo not shown) the solubility was 2.5 µg/mL (aqueous buffer; pH 6).
With `Brc1cccc(Nc2nc(NCc3ccccc3)c3ccccc3n2)c1` the solubility was 0.03 µg/mL (aqueous buffer; pH 5).
`Cl.NC1CCN(c2nc3cc(Cl)ccc3n2Cc2ccccc2)CC1` has a solubility of over 150 µM (shake flask; aqueous buffer; 20 h; pH 6.5; 25 °C).
`CC(C)(C)n1nc(-c2cnc3cc(OCC4CC4)ccc3c2)c(C(N)=O)c1N` has a solubility of 26.8 µM (PBS; pH 6.5; 25 °C).
For `COc1cccc2c(NCc3ccccc3)nc(-n3c(=O)oc4ccccc43)nc12`, the solubility was under 0.01 µg/mL (aqueous buffer; pH 7.4).
With `NCC1CCN(c2nccc3[nH]c(-c4cccc(OC(F)(F)F)c4)nc23)CC1` the solubility was over 200 µM (shake flask; aqueous buffer; pH 6.5).
`COc1c(Cl)cccc1Nc1nc(NCc2ccccc2)c2ccccc2n1` has a solubility of 0.5 µg/mL (aqueous buffer; pH 5).
For `CCOC(=O)c1ccc(N)cc1`, the solubility was 890 µg/mL (PBS; pH 7.4).
The solubility of `CSC[C@H]1O[C@@H](n2cnc3c(N)ncnc32)[C@H](O)[C@@H]1O` is reported as 110 µM (PBS).
For `N=C(N)NCc1ccc(NC(=O)C23CCC(C(=O)Nc4ccc(C5=CCN(C(=N)N)CC5)cc4)(CC2)CC3)cc1`, the solubility was 46 µg/mL (shake flask; aqueous buffer; pH 7.4).
The solubility of `O=C(Nc1ccc(S(=O)(=O)N2CCC(Cl)CC2)cc1)c1ccc([N+](=O)[O-])o1` is reported as 9.4 µM (PBS; pH 7.4).
`CN1CCN(CC2CCN(c3cccc4[nH]c(-c5cc(F)cc(F)c5)nc34)CC2)CC1` gave a solubility of over 200 µM (shake flask; aqueous buffer; pH 6.5).
`Cc1cc(Nc2ccc(Cl)cc2)n2nc(C(C)(F)F)nc2n1` has a solubility of 77 to 150 µM (nephelometry; aqueous buffer; pH 6.5).
The solubility of `COc1cc(OC)cc(N(CCNC(C)C)c2ccc3ncc(-c4cnn(C)c4)nc3c2)c1` is reported as 150 µg/mL (aqueous buffer; pH 7.65).
The solubility of `NCCNc1nc2cc(Cl)ccc2n1Cc1ccccc1` is reported as at least 200 µM (shake flask; aqueous buffer; 20 h; pH 6.5; 25 °C).
With `Cc1ccc(Nc2nc(NCc3ccccc3)c3ccccc3n2)cc1F` the solubility was 0.04 µg/mL (aqueous buffer; pH 6.2).
`OCCOc1ccccc1` gave a solubility of 180000 µM (PBS; 48 h; pH 7.4; 25 °C).
With `Cc1c(F)cccc1Nc1nc(NCc2ccccc2)c2ccccc2n1` the solubility was 0.05 µg/mL (aqueous buffer; pH 6.2).
`CC(C)CC(=O)N1CCC[C@H](COc2cccc3c2C(N)=NS(=O)(=O)[N-]3)C1.[Na+]` gave a solubility of 235000 µM (water).
With `O=C(/C=C/c1ccc(CN(CCO)CCc2c[nH]c3ccccc23)cc1)NO` the solubility was 4100 µg/mL (simulated gastric fluid; 48 h; pH 2; 25 °C; acidic).
For `CCCn1nc(C(=O)N2CCCCC2)c2c1CCC(N(C)Cc1ccc(F)cc1)C2` (stereo not shown), the solubility was 2420 µM (PBS; 16 h; pH 7.4).
The solubility of `Clc1ccc2c(c1)nc(C1CCNCC1)n2Cc1ccccc1` is reported as 125 µM (shake flask; aqueous buffer; 20 h; pH 6.5; 25 °C).
With `CCOc1ccc2cc(-c3nn(C(C)(C)C)c(N)c3C(N)=O)cnc2c1` the solubility was 26 µM (PBS; pH 6.5; 25 °C).
For `CC[C@H](C)[C@H](NC(=O)[C@H](CO)NC(=O)[C@H](CCCNC(=N)N)NC(C)=O)C(=O)N[C@H]1CSSC[C@@H](C(=O)N[C@H](C(N)=O)[C@@H](C)O)NC(=O)[C@H](CCCNC(=N)N)NC(=O)[C@H](Cc2c[nH]cn2)NC(=O)[C@H](C)NC(=O)CNC(=O)[C@H](Cc2c[nH]c3ccccc23)NC(=O)[C@H](CC(=O)O)NC(=O)[C@H](CCC(N)=O)NC(=O)[C@H](Cc2c[nH]c3ccccc23)NC(=O)[C@H](C(C)C)NC1=O`, the solubility was 3690 µg/mL (PBS; pH 7.4).
With `O=C(Nc1cc(F)c(F)c(F)c1)c1ccc(F)c(S(=O)(=O)NCc2cccc(B(O)O)c2)c1` the solubility was 427 µg/mL (aqueous buffer; pH 7.4).
With `Cc1ccc(F)cc1Nc1nc(NCc2ccccc2)c2ccccc2n1` the solubility was 0.04 µg/mL (aqueous buffer; pH 7.4).
`COc1cccc2c(-c3ccccc3)cc(-c3ccc(-c4ccc(C(=O)O)cc4)[nH]3)nc12` gave a solubility of 0.26 µM (PBS; pH 7.4).
`CN(C)C1CN(Cc2ccc(NC(=O)c3ccc(OCCCl)c([N+](=O)[O-])c3)cc2C(F)(F)F)C1` has a solubility of under 5 µg/mL (HPLC; water; 1 h).
For `COc1ccc(Nc2nc(NCc3ccccc3)c3ccccc3n2)cc1F`, the solubility was 0.08 µg/mL (aqueous buffer; pH 7.4).
The solubility of `COc1cccc(OC)c1-c1cc(C(=O)N[C@@H](CC(C)C)C(=O)O)nn1-c1ccnc2cc(Cl)ccc12` is reported as 52.9 µg/mL (aqueous buffer; pH 5).
`O=C(NCCN1CCCC1)c1cc(-c2ccc(CN3CCOCC3)cc2)nc2ccc(F)cc12` gave a solubility of 2800 µM (aqueous buffer; pH 7.4).
`Cc1cc(Nc2ccc(C(F)(F)F)cc2)n2nc(C(C)(F)F)nc2n1` has a solubility of 70 to 140 µM (nephelometry; aqueous buffer; pH 6.5).
With `Fc1ccc(-c2nc3c(N4CCCN(CC5CC5)CC4)nccc3[nH]2)cc1F` the solubility was over 200 µM (shake flask; aqueous buffer; pH 6.5).
The solubility of `Brc1ccccc1CNc1nc(NCc2ccccc2)c2ccccc2n1` is reported as 0.21 µg/mL (aqueous buffer; pH 5).
For `NCCCNc1nc2cc(Br)ccc2n1Cc1ccccc1`, the solubility was 100 µM (shake flask; aqueous buffer; 20 h; pH 6.5; 25 °C).
`CCOc1ccc2cc(-c3nn(CC(C)(C)CO)c(N)c3C(N)=O)cnc2c1` has a solubility of over 100 µM (PBS; pH 6.5; 25 °C).
`Cc1c(F)cccc1NC(=O)Nc1ccc(Cl)c(S(=O)(=O)[C@H]2CCCNC2)c1O` has a solubility of 68 µg/mL (aqueous buffer; 4 h; pH 10).
`COCCc1nc2nc(C)cc(Nc3ccc(C(F)(F)F)cc3)n2n1` gave a solubility of 71 to 140 µM (nephelometry; aqueous buffer; pH 6.5).
The solubility of `Cc1cccc(F)c1N1CCC(N2Cc3cn(CC(C)(F)F)nc3N(Cc3ccccc3C(F)(F)F)C2=O)CC1` is reported as 10 µM (aqueous buffer; pH 7.4).
`COCCc1nc2nc(C)cc(Nc3ccc(S(F)(F)(F)(F)F)cc3)n2n1` has a solubility of 31 to 62 µM (nephelometry; aqueous buffer; pH 6.5).
With `NC(=O)c1ccc(N(Cc2ccc(C3CCCCC3)cn2)C(=O)[C@H]2CCN2S(=O)(=O)c2c(F)c(F)c(F)c(F)c2F)cc1O` the solubility was 107 µg/mL (simulated gastric fluid).
